# ChEMBL document CHEMBL4033712, “Synthesis and biological evaluation of new C-12(α/β)-(N-) sulfamoyl-phenylamino-14-deoxy-andrographolide derivatives as potent anti-cancer agents” (Bioorg Med Chem Lett, 2017)
# What was measured:
# Format in all cases: functional
# K562 = experiment: Growth inhibition of human K562 cells incubated for 48 hrs by sulforhodamine B assay; settings: K562, 48 h
# Summary of the method: (§1)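 NCI-60 five-dose screen at 0.01, 0.1, 1, 10 and 100 µM, 48 h incubation, sulforhodamine B end point. GI50 (50% decrease in net growth), TGI (total growth inhibition) and LC50 (net 50% loss of initial cells) taken from log concentration versus % growth inhibition curves.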
# NCI-H322M = experiment: Growth inhibition of human NCI-H322M cells incubated for 48 hrs by sulforhodamine B assay; summary of the method: as §1
# NCI-H522 = experiment: Growth inhibition of human NCI-H522 cells incubated for 48 hrs by sulforhodamine B assay; settings: NCI-H522, 48 h; summary of the method: as §1
# COLO 205 = experiment: Growth inhibition of human COLO205 cells incubated for 48 hrs by sulforhodamine B assay; settings: COLO 205, 48 h; summary of the method: as §1
# HCC 2998 = experiment: Growth inhibition of human HCC2998 cells incubated for 48 hrs by sulforhodamine B assay; settings: HCC 2998, 48 h; summary of the method: as §1
# HCT-116 = experiment: Growth inhibition of human HCT116 cells incubated for 48 hrs by sulforhodamine B assay; settings: HCT-116, 48 h; summary of the method: as §1
# HT-29 = experiment: Growth inhibition of human HT-29 cells incubated for 48 hrs by sulforhodamine B assay; settings: HT-29, 48 h; summary of the method: as §1
# SF-268 = experiment: Growth inhibition of human SF268 cells incubated for 48 hrs by sulforhodamine B assay; settings: SF-268, 48 h
# Summary of the method: (§2)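 NCI 60 human tumour cell line panel, five-dose study at 0.01, 0.1, 1, 10 and 100 µM, 48 h incubation. Sulforhodamine B protein-binding dye end point. GI50 (50% decrease in net cell growth), TGI (total growth inhibition) and LC50 (net 50% loss of initial cells) read from log concentration versus % growth inhibition curves.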
# SNB-19 [1] = experiment: Growth inhibition of human SNB19 cells incubated for 48 hrs by sulforhodamine B assay; settings: SNB-19, 48 h; summary of the method: as §2
# SNB-75 = experiment: Growth inhibition of human SNB75 cells incubated for 48 hrs by sulforhodamine B assay; settings: SNB-75, 48 h; summary of the method: as §2
# U-251 = experiment: Growth inhibition of human U251 cells incubated for 48 hrs by sulforhodamine B assay; settings: U-251, 48 h; summary of the method: as §2
# LOX IMVI = experiment: Growth inhibition of human LOXIMVI cells incubated for 48 hrs by sulforhodamine B assay; summary of the method: as §1
# M14 = experiment: Growth inhibition of human M14 cells incubated for 48 hrs by sulforhodamine B assay; settings: M14, 48 h; summary of the method: as §1
# SK-MEL-2 = experiment: Growth inhibition of human SK-MEL-2 cells incubated for 48 hrs by sulforhodamine B assay; settings: SK-MEL-2, 48 h; summary of the method: as §2
# SK-MEL-28 = experiment: Growth inhibition of human SK-MEL-28 cells incubated for 48 hrs by sulforhodamine B assay; settings: SK-MEL-28, 48 h; summary of the method: as §2
# SK-MEL-5 = experiment: Growth inhibition of human SK-MEL-5 cells incubated for 48 hrs by sulforhodamine B assay; settings: SK-MEL-5, 48 h; summary of the method: as §2
# OVCAR-3 = experiment: Growth inhibition of human OVCAR3 cells incubated for 48 hrs by sulforhodamine B assay; settings: OVCAR-3, 48 h; summary of the method: as §1
# OVCAR-4 = experiment: Growth inhibition of human OVCAR4 cells incubated for 48 hrs by sulforhodamine B assay; settings: OVCAR-4, 48 h; summary of the method: as §1
# OVCAR-5 = experiment: Growth inhibition of human OVCAR5 cells incubated for 48 hrs by sulforhodamine B assay; settings: OVCAR-5, 48 h; summary of the method: as §1
# OVCAR-8 = experiment: Growth inhibition of human OVCAR8 cells incubated for 48 hrs by sulforhodamine B assay; settings: OVCAR-8, 48 h; summary of the method: as §1
# 786-0 = experiment: Growth inhibition of human 786-0 cells incubated for 48 hrs by sulforhodamine B assay; settings: 786-0, 48 h; summary of the method: as §1
# A498 = experiment: Growth inhibition of human A498 cells incubated for 48 hrs by sulforhodamine B assay; settings: A498, 48 h; summary of the method: as §1
# ACHN = experiment: Growth inhibition of human ACHN cells incubated for 48 hrs by sulforhodamine B assay; summary of the method: as §1
# RXF 393 = experiment: Growth inhibition of human RXF393 cells incubated for 48 hrs by sulforhodamine B assay; settings: RXF 393, 48 h; summary of the method: as §2
# MCF7 = experiment: Growth inhibition of human MCF7 cells incubated for 48 hrs by sulforhodamine B assay; settings: MCF7, 48 h; summary of the method: as §1
# Hs-578T = experiment: Growth inhibition of human Hs 578T cells incubated for 48 hrs by sulforhodamine B assay; summary of the method: as §1
# BT-549 = experiment: Growth inhibition of human BT549 cells incubated for 48 hrs by sulforhodamine B assay; settings: BT-549, 48 h; summary of the method: as §1
# T47D = experiment: Growth inhibition of human T47D cells incubated for 48 hrs by sulforhodamine B assay; summary of the method: as §2
# SNB-19 [2] = experiment: Anticancer activity against human SNB19 cells assessed as cell growth at 10 uM after 48 hrs by sulforhodamine B assay relative to control; settings: SNB-19, 48 h, read-out: Activity
# Summary of the method: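 Single-dose NCI-60 panel screen: compound added at 10 µM and the culture incubated 48 h. The end point was read by protein staining with sulforhodamine B. The value is percent growth of treated cells relative to untreated control cells, reported as a mean graph across the panel.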
# [3] = read-out: LC50 (the source's name)
smiles,measurement,setting,value
C=C1CC[C@@H]2[C@](C)(COC(C)=O)[C@H](OC(C)=O)CC[C@@]2(C)[C@H]1CC(Nc1ccc(S(=O)(=O)Nc2ncccn2)cc1)C1=CCOC1=O (some centres undefined),GI50,K562,1.73 µM
same,TGI,K562,11.7 µM
same,CC50,K562; [3],> 100 µM
same,GI50,NCI-H322M,3.12 µM
same,TGI,NCI-H322M,11.1 µM
same,CC50,NCI-H322M; [3],35.6 µM
same,GI50,NCI-H522,0.49 µM
same,TGI,NCI-H522,2.07 µM
same,CC50,NCI-H522; [3],6.45 µM
same,GI50,COLO 205,1.78 µM
same,TGI,COLO 205,3.8 µM
same,CC50,COLO 205; [3],8.11 µM
same,GI50,HCC 2998,2.1 µM
same,TGI,HCC 2998,3.81 µM
same,CC50,HCC 2998; [3],6.9 µM
same,GI50,HCT-116,0.87 µM
same,TGI,HCT-116,2.49 µM
same,CC50,HCT-116; [3],6.51 µM
same,GI50,HT-29,1.03 µM
same,TGI,HT-29,2.79 µM
same,GI50,SF-268,1.93 µM
same,TGI,SF-268,4.16 µM
same,CC50,SF-268; [3],8.97 µM
same,GI50,SNB-19 [1],1.63 µM
same,TGI,SNB-19 [1],3.76 µM
same,CC50,SNB-19 [1]; [3],8.65 µM
same,GI50,SNB-75,1.27 µM
same,TGI,SNB-75,3.23 µM
same,CC50,SNB-75; [3],8.2 µM
same,GI50,U-251,1.74 µM
same,TGI,U-251,3.28 µM
same,CC50,U-251; [3],6.17 µM
same,GI50,LOX IMVI,0.89 µM
same,TGI,LOX IMVI,2.21 µM
same,CC50,LOX IMVI; [3],5.06 µM
same,GI50,M14,1.44 µM
same,TGI,M14,3.98 µM
same,CC50,M14; [3],15.9 µM
same,GI50,SK-MEL-2,2.36 µM
same,TGI,SK-MEL-2,7.2 µM
same,CC50,SK-MEL-2; [3],30.4 µM
same,GI50,SK-MEL-28,1.69 µM
same,LC50 (50% net cell kill),SK-MEL-28,6.2 µM
same,TGI,SK-MEL-28,3.24 µM
same,GI50,SK-MEL-5,1.9 µM
same,TGI,SK-MEL-5,3.85 µM
same,CC50,SK-MEL-5; [3],7.81 µM
same,GI50,OVCAR-3,1.21 µM
same,TGI,OVCAR-3,2.54 µM
same,CC50,OVCAR-3; [3],5.31 µM
same,GI50,OVCAR-4,1.85 µM
same,LC50,OVCAR-4,19.3 µM
same,TGI,OVCAR-4,5.26 µM
same,GI50,OVCAR-5,1.98 µM
same,LC50 (concentration causing net 50% loss of initial cells),OVCAR-5,7.47 µM
same,TGI,OVCAR-5,3.85 µM
same,GI50,OVCAR-8,1.48 µM
same,TGI,OVCAR-8,3.55 µM
same,CC50,OVCAR-8; [3],8.53 µM
same,GI50,786-0,1.77 µM
same,LC50 (concentration giving net 50% loss of initial cells),786-0,6.51 µM
same,TGI,786-0,3.39 µM
same,GI50,A498,12.3 µM
same,LC50 (concentration giving net 50% loss of initial cells),A498,49.9 µM
same,TGI,A498,24.7 µM
same,GI50,ACHN,1.72 µM
same,TGI,ACHN,3.27 µM
same,CC50,ACHN; [3],6.2 µM
same,GI50,RXF 393,1.95 µM
same,TGI,RXF 393,3.58 µM
same,CC50,RXF 393; [3],6.6 µM
same,GI50,MCF7,1.07 µM
same,TGI,MCF7,4.54 µM
same,CC50,MCF7; [3],> 100 µM
same,GI50,Hs-578T,3.54 µM
same,LC50,Hs-578T,> 100 µM
same,TGI,Hs-578T,24.4 µM
same,GI50,BT-549,1.64 µM
same,TGI,BT-549,3.39 µM
same,CC50,BT-549; [3],7.04 µM
same,GI50,T47D,2 µM
same,TGI,T47D,5.46 µM
same,CC50,T47D; [3],> 100 µM
same,growth at 10 µM,SNB-19 [2],36.7%
